Reference: ChEMBL document CHEMBL2040798, “One-pot synthesis of novel isoindoline-1,3-dione derivatives bearing 1,2,4-triazole moiety and their preliminary biological evaluation” (Eur J Med Chem, 2012)

How the values were obtained:
[1] = Cytotoxicity against human PC3M cells after 48 hrs by MTT assay; type: functional, cell-based; details: PC-3M
Method in brief: (§1)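 MTT assay. Cells kept in DMEM with 10% FBS. HepG2 seeded at 1 × 10^4 cells/well; A549, PC-3M and MKN45 at 1.6 × 10^4 cells/well. Attachment 24 h at 37 °C. Compounds diluted in medium from 10 mM DMSO stocks; 0.1% DMSO served as negative control. Exposure 48 h at 37 °C, then MTT for 3 h. Formazan dissolved in DMSO and read at 570 nm. IC50 from a concentration series; mean of three independent experiments.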

A549 [2] = experiment: Cytotoxicity against human A549 cells after 48 hrs by MTT assay; type: functional, cell-based; details: A549, 48 h; method in brief: as §1
Pyricularia grisea = experiment: Growth inhibition of Phyricularia oryzae Cav. at 150 mg/mL after 48 hrs by mycelium growth rate method; type: functional; set-up: dose or concentration left out as unconfirmed; details: read-out: GI
HepG2 [3] = experiment: Cytotoxicity against human HepG2 cells after 48 hrs by MTT assay; type: functional, cell-based; details: HepG2, 48 h; method in brief: as §1
MKN-45 = experiment: Cytotoxicity against human MKN45 cells after 48 hrs by MTT assay; type: functional, cell-based; details: MKN-45, 48 h; method in brief: as §1
HepG2 [4] = experiment: Cell cycle arrest in human HepG2 cells assessed as Sub-G0 phase cells at 4 uM after 24 hrs by flow cytometry (reference value: 2.48%); type: functional
HepG2 [5] = experiment: Induction of apoptosis in human HepG2 cells after 24 hrs by flow cytometry; type: functional, cell-based
HepG2 [6] = experiment: Cell cycle arrest in human HepG2 cells assessed as G0/G1 phase cells at 8 uM after 24 hrs by flow cytometry (reference value: 54.65%); type: functional
HepG2 [7] = experiment: Ratio of Fluorouracil IC50 to compound IC50 for human HepG2 cells; type: functional
HepG2 [8] = experiment: Cell cycle arrest in human HepG2 cells assessed as Sub-G0 phase cells at 16 uM after 24 hrs by flow cytometry (reference value: 2.48%); type: functional
HepG2 [9] = experiment: Cell cycle arrest in human HepG2 cells assessed as G0/G1 phase cells at 16 uM after 24 hrs by flow cytometry (reference value: 54.65%); type: functional
HepG2 [10] = experiment: Cell cycle arrest in human HepG2 cells assessed as S phase cells at 8 uM after 24 hrs by flow cytometry (reference value: 29.84%); type: functional
HepG2 [11] = experiment: Cell cycle arrest in human HepG2 cells assessed as S phase cells at 16 uM after 24 hrs by flow cytometry (reference value: 29.84%); type: functional
A549 [12] = experiment: Ratio of Fluorouracil IC50 to compound IC50 for human A549 cells; type: functional
HepG2 [13] = experiment: Cell cycle arrest in human HepG2 cells assessed as G0/G1 phase cells at 4 uM after 24 hrs by flow cytometry (reference value: 54.65%); type: functional
HepG2 [14] = experiment: Cell cycle arrest in human HepG2 cells assessed as G2/M phase cells at 8 uM after 24 hrs by flow cytometry (reference value: 16.38%); type: functional
HepG2 [15] = experiment: Cell cycle arrest in human HepG2 cells assessed as G2/M phase cells at 16 uM after 24 hrs by flow cytometry (reference value: 16.38%); type: functional
HepG2 [16] = experiment: Cell cycle arrest in human HepG2 cells assessed as S phase cells at 4 uM after 24 hrs by flow cytometry (reference value: 29.84%); type: functional
HepG2 [17] = experiment: Cell cycle arrest in human HepG2 cells assessed as Sub-G0 phase cells at 8 uM after 24 hrs by flow cytometry (reference value: 2.48%); type: functional
HepG2 [18] = experiment: Cell cycle arrest in human HepG2 cells assessed as G2/M phase cells at 4 uM after 24 hrs by flow cytometry (reference value: 16.38%); type: functional

Structure (SMILES) | IC50 [1] [µM] | IC50 (A549 [2]) [µM] | inhibition of growth (Pyricularia grisea) [%] | IC50 (HepG2 [3]) [µM] | IC50 (MKN-45) [µM] | further results
Cc1ccc(C(=O)CSc2nnc(C)n2N2C(=O)c3ccccc3C2=O)cc1 | > 200 | > 200 | ≥ 50 | > 200 | > 200 | 
CCCc1nnc(SCC(=O)c2ccccc2)n1N1C(=O)c2ccccc2C1=O | > 200 | > 200 | < 50 | > 200 | > 200 | 
COc1cc(-c2nnc(SCC(=O)c3ccc(Cl)cc3)n2N2C(=O)c3ccccc3C2=O)cc(OC)c1OC | 20.7 | 9.03 | < 50 | 22 | 26.6 | 
CCc1nnc(SCc2ccccc2)n1N1C(=O)c2ccccc2C1=O | > 200 | > 200 | ≥ 50 | > 200 | > 200 | 
CSc1nnc(C)n1N1C(=O)c2ccccc2C1=O | > 200 | > 200 | < 50 | > 200 | > 200 | 
CCOC(=O)CSc1nnc(-c2cc(OC)c(OC)c(OC)c2)n1N1C(=O)c2ccccc2C1=O | > 200 | > 200 | < 50 | > 200 | > 200 | 
CC(C)(C)C(=O)C(Oc1ccc(Cl)cc1)n1cncn1 (stereo not drawn) [TRIADIMEFON] |  |  | ≥ 80 |  |  | 
C#CCSc1nnc(CCC)n1N1C(=O)c2ccccc2C1=O | > 200 | > 200 | < 50 | > 200 | > 200 | 
C#CCSc1nnc(-c2cc(OC)c(OC)c(OC)c2)n1N1C(=O)c2ccccc2C1=O | > 200 | > 200 | < 50 | > 200 | > 200 | 
COc1cc(-c2nnc(SCC(=O)c3ccccc3)n2N2C(=O)c3ccccc3C2=O)cc(OC)c1OC | > 200 | > 200 | ≥ 60 | 171 | > 200 | 
Cc1nnc(SCC(=O)c2ccccc2)n1N1C(=O)c2ccccc2C1=O | > 200 | > 200 | < 50 | > 200 | > 200 | 
CCCc1nnc(SCc2ccccc2Cl)n1N1C(=O)c2ccccc2C1=O | > 200 | > 200 | < 50 | > 200 | > 200 | 
COc1ccc(C(=O)CSc2nnc(-c3cc(OC)c(OC)c(OC)c3)n2N2C(=O)c3ccccc3C2=O)cc1 | 32.8 | 30 | < 50 | 28.7 | 37.2 | 
Cc1nnc(SCc2ccccc2Cl)n1N1C(=O)c2ccccc2C1=O | > 200 | > 200 | ≥ 60 | > 200 | > 200 | 
C=CCSc1nnc(CC)n1N1C(=O)c2ccccc2C1=O | > 200 | > 200 | < 50 | > 200 | > 200 | 
Cc1nnc(SCc2ccccc2)n1N1C(=O)c2ccccc2C1=O | > 200 | > 200 | < 50 | > 200 | > 200 | 
CCCc1nnc(SCc2ccccc2)n1N1C(=O)c2ccccc2C1=O | > 200 | > 200 | < 50 | > 200 | > 200 | 
O=c1[nH]cc(F)c(=O)[nH]1 [FLUOROURACIL] | 22.6 |  |  |  | 41.7 | 
CCc1nnc(SCC(=O)c2ccc(C)cc2)n1N1C(=O)c2ccccc2C1=O | > 200 | > 200 | < 50 | > 200 | > 200 | 
C#CCSc1nnc(CC)n1N1C(=O)c2ccccc2C1=O | > 200 | > 200 | ≥ 60 | > 200 | > 200 | 

Structure (SMILES) | IC50 [1] [µM] | IC50 (A549 [2]) [µM] | inhibition of growth (Pyricularia grisea) [%] | IC50 (HepG2 [3]) [µM] | IC50 (MKN-45) [µM] | further results
COc1cc(-c2nnc(SCc3ccccc3)n2N2C(=O)c3ccccc3C2=O)cc(OC)c1OC | > 200 | > 200 | < 50 | > 200 | > 200 | 
C=CCSc1nnc(CCC)n1N1C(=O)c2ccccc2C1=O | > 200 | > 200 | < 50 | > 200 | > 200 | 
CCCc1nnc(SCC(=O)c2ccc(Cl)cc2)n1N1C(=O)c2ccccc2C1=O | > 200 | > 200 | < 50 | > 200 | > 200 | 
COc1cc(-c2nnc(SCC(=O)c3ccc(F)c(F)c3)n2N2C(=O)c3ccccc3C2=O)cc(OC)c1OC | 163 | > 200 | < 50 | > 200 | > 200 | 
C=CCSc1nnc(-c2cc(OC)c(OC)c(OC)c2)n1N1C(=O)c2ccccc2C1=O | > 200 | > 200 | ≥ 60 | > 200 | > 200 | 
CCc1nnc(SC)n1N1C(=O)c2ccccc2C1=O | > 200 | > 200 | < 50 | > 200 | > 200 | 
CCCc1nnc(SC)n1N1C(=O)c2ccccc2C1=O | > 200 | > 200 | < 50 | > 200 | > 200 | 
COc1cc(-c2nnc(SCc3ccccc3Cl)n2N2C(=O)c3ccccc3C2=O)cc(OC)c1OC | > 200 | > 200 | < 50 | > 200 | > 200 | 
CCCc1nnc(SCC(=O)c2ccc(C)cc2)n1N1C(=O)c2ccccc2C1=O | > 200 | > 200 | ≥ 80 | > 200 | > 200 | 
Cc1nnc(SCC(=O)c2ccc(Cl)cc2)n1N1C(=O)c2ccccc2C1=O | > 200 | > 200 | ≥ 60 | > 200 | > 200 | 
C#CCSc1nnc(C)n1N1C(=O)c2ccccc2C1=O | > 200 | > 200 | ≥ 60 | > 200 | > 200 | 
COc1cc(-c2nnc(SCC(=O)c3ccc(Br)cc3)n2N2C(=O)c3ccccc3C2=O)cc(OC)c1OC | 22.6 | 16.1 | ≥ 60 | 27.7 | 22.3 | 
COc1cc(-c2nnc(SCC(=O)c3ccccc3C)n2N2C(=O)c3ccccc3C2=O)cc(OC)c1OC | > 200 | 144 | < 50 | > 200 | > 200 | 
COc1cc(-c2nnc(SCC(=O)c3ccc(F)cc3)n2N2C(=O)c3ccccc3C2=O)cc(OC)c1OC | > 200 | > 200 | < 50 | > 200 | 126 | 
COc1cc(-c2nnc(SCC(=O)c3ccc(C)cc3)n2N2C(=O)c3ccccc3C2=O)cc(OC)c1OC | 11.7 | 6.76 | < 50 | 9.44 | 9.62 | Activity (HepG2 [4]): 15.05%; Activity (HepG2 [5]): Dose-dependent effect; Activity (HepG2 [6]): 37.45%; Ratio IC50 (HepG2 [7]): 4; Activity (HepG2 [8]): 32.58%; Activity (HepG2 [9]): 36.7%; Activity (HepG2 [10]): 17.5%; Activity (HepG2 [11]): 21.07%; Ratio IC50 (A549 [12]): 4; Activity (HepG2 [13]): 40.73%; Activity (HepG2 [14]): 11.38%; Activity (HepG2 [15]): 6.31%; Activity (HepG2 [16]): 25.41%; Activity (HepG2 [17]): 29.22%; Activity (HepG2 [18]): 14.4%
CCc1nnc(SCC(=O)c2ccc(Cl)cc2)n1N1C(=O)c2ccccc2C1=O | > 200 | > 200 | < 50 | > 200 | > 200 | 
CCOC(=O)CSc1nnc(C)n1N1C(=O)c2ccccc2C1=O | > 200 | > 200 | < 50 | > 200 | > 200 | 
COc1cc(-c2nnc(SC)n2N2C(=O)c3ccccc3C2=O)cc(OC)c1OC | > 200 | > 200 | ≥ 50 | > 200 | > 200 | 
CCc1nnc(SCC(=O)c2ccccc2)n1N1C(=O)c2ccccc2C1=O | > 200 | > 200 | < 50 | > 200 | > 200 | 
CCOC(=O)CSc1nnc(CC)n1N1C(=O)c2ccccc2C1=O | > 200 | > 200 | ≥ 50 | > 200 | > 200 | 
